Assay results taken from ChEMBL document CHEMBL3576764, “α-Ketoamino acid ester derivatives as promising MAO inhibitors” (Bioorg Med Chem Lett, 2014).

Columns and labels:
[1] = Selectivity index, ratio of IC50 for MAO-B in bovine brain mitochondria to IC50 for MAO-A in rat liver mitochondria
Procedure, shortened: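 Enzyme source was mitochondria: rat liver for MAO-A, and bovine brain for MAO-B. Compounds were preincubated 60 min with enzyme before substrate was added: serotonin for MAO-A, benzylamine for MAO-B. Clorgyline served as the irreversible, time-dependent reference. Values are reported as IC50, and the selectivity index was derived from the MAO-A and MAO-B IC50s.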

[2] = target: T1, Amine oxidase [flavin-containing] B (Bos taurus, UniProt P56560); experiment: Inhibition of MAO-B in bovine brain mitochondria using benzylamine as substrate
T1 sequence (P56560 whole entry): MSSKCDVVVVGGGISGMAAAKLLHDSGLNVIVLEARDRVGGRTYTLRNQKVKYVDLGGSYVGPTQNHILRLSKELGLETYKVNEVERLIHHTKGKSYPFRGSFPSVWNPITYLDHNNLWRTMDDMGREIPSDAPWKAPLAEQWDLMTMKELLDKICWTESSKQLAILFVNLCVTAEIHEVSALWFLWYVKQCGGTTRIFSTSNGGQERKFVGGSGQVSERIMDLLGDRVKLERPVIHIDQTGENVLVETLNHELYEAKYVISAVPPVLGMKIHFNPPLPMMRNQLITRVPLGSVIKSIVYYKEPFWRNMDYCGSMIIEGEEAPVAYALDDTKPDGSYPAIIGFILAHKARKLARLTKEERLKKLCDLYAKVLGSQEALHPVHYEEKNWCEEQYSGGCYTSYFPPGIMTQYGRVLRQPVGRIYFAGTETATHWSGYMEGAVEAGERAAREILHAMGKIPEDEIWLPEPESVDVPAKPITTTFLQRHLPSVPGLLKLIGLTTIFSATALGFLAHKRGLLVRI

[3] = target: T2, Amine oxidase [flavin-containing] A (Rattus norvegicus, UniProt P21396); experiment: Inhibition of MAO-A in rat liver mitochondria using serotonin as substrate preincubated with enzyme for 60 mins prior to substrate addition
T2 sequence (P21396 whole entry): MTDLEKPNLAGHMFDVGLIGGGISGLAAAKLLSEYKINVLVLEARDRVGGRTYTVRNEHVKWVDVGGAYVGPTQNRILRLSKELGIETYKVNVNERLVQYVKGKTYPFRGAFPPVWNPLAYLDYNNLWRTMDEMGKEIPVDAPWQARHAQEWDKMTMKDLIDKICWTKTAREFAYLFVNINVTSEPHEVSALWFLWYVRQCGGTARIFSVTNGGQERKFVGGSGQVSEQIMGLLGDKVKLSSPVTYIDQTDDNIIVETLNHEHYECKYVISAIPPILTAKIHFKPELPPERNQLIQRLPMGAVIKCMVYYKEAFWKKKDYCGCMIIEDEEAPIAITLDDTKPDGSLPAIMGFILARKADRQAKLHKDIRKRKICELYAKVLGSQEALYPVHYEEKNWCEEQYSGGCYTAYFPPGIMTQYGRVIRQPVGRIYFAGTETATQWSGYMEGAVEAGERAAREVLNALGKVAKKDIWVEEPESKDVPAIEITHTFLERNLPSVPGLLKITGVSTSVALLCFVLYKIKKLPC

Mus musculus [4] = experiment: Toxicity in mouse up to dosed through parenteral route; conditions: in vivo
Mus musculus [5] = experiment: Toxicity in mouse assessed as mortality up to 250 mg/kg, po; assay type: organism-based; conditions: in vivo
Procedure, shortened: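 Acute oral toxicity study in male mice, with oral dosing up to 250 mg/kg and mortality recorded.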

| Selectivity Index [1] | IC50 [2] [µM] | IC50 [3] [µM] | SMILES | Activity (Mus musculus [4]) | Activity (Mus musculus [5]) |
| --- | --- | --- | --- | --- | --- |
| 11900 | 990 | 0.083 | CCOC(=O)c1ccc(NC(=O)C(=O)c2ccccc2NC(C)=O)cc1 |  |  |
| 12000 | 590 | 0.049 | COC(=O)CCCNC(=O)c1ccc(NC(=O)C(=O)c2ccccc2NC(C)=O)cc1 |  |  |
| 6660 | 480 | 0.072 | COC(=O)[C@H](CC(C)C)NC(=O)C(=O)c1ccccc1NC(C)=O |  |  |
| 7910 | 380 | 0.048 | COC(=O)C1(NC(=O)c2ccc(NC(=O)C(=O)c3ccccc3NC(C)=O)cc2)CCCC1 |  |  |
| 6780 | 380 | 0.056 | CC(=O)N1C(=O)C(=O)c2ccccc21 |  |  |
| 8370 | 360 | 0.043 | COC(=O)C(C)(C)NC(=O)c1ccc(NC(=O)C(=O)c2ccccc2NC(C)=O)cc1 |  |  |
| 8380 | 780 | 0.093 | COC(=O)CCCCCNC(=O)c1ccc(NC(=O)C(=O)c2ccccc2NC(C)=O)cc1 |  |  |
| 7930 | 460 | 0.058 | COC(=O)C[C@H](NC(=O)C(=O)c1ccccc1NC(C)=O)C(=O)OC |  |  |
| 8670 | 590 | 0.068 | COC(=O)CCCCCNC(=O)C(=O)c1ccccc1NC(C)=O |  |  |
| 7770 | 280 | 0.036 | COC(=O)[C@H](Cc1ccccc1)NC(=O)c1ccc(NC(=O)C(=O)c2ccccc2NC(C)=O)cc1 |  |  |
| 13200 | 790 | 0.06 | COC(=O)C[C@H](NC(=O)c1ccc(NC(=O)C(=O)c2ccccc2NC(C)=O)cc1)C(=O)OC |  |  |
| 15300 | 950 | 0.062 | COC(=O)CCCNC(=O)C(=O)c1ccccc1NC(C)=O |  |  |

| SMILES | Selectivity Index [1] | IC50 [2] [µM] | IC50 [3] [µM] | Activity (Mus musculus [4]) | Activity (Mus musculus [5]) |
| --- | --- | --- | --- | --- | --- |
| COC(=O)CCNC(=O)C(=O)c1ccccc1NC(C)=O | 30000 | 990 | 0.033 | Non-toxic | Non-toxic |
| COC(=O)[C@H](C)NC(=O)c1ccc(NC(=O)C(=O)c2ccccc2NC(C)=O)cc1 | 20300 | 730 | 0.036 | Non-toxic | Non-toxic |
| COC(=O)CCNC(=O)c1ccc(NC(=O)C(=O)c2ccccc2NC(C)=O)cc1 | 29400 | 530 | 0.018 | Non-toxic | Non-toxic |
| COC(=O)[C@@H](NC(=O)c1ccc(NC(=O)C(=O)c2ccccc2NC(C)=O)cc1)C(C)C | 154000 | 430 | 0.0028 | Non-toxic | Non-toxic |
